Test results published in ChEMBL document CHEMBL4602716, “Development of Selective Histone Deacetylase 6 (HDAC6) Degraders Recruiting Von Hippel-Lindau (VHL) E3 Ubiquitin Ligase” (ACS Med Chem Lett, 2020).
The source made the active and inactive calls. The calls are words filed in the database; no cut-off is given here.

Legend:
Type in all cases: cell-based
[1] = molecular target: T1, von Hippel-Lindau disease tumor suppressor/Protein deacetylase HDAC6 (Homo sapiens, UniProt Q9UBN7+P40337); experiment: Protac activity at VHL/HDAC6 in human MM1S cells assessed as HDAC6 degradation at 100 nM measured after 6 hrs by ELISA
Method in brief: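 Linker-length screen. MM1S cells were treated with degraders at 100 nM for 6 h, and HDAC6 protein level was quantified by in-cell ELISA.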
Target sequence in this assay (P40337 whole entry, looked up): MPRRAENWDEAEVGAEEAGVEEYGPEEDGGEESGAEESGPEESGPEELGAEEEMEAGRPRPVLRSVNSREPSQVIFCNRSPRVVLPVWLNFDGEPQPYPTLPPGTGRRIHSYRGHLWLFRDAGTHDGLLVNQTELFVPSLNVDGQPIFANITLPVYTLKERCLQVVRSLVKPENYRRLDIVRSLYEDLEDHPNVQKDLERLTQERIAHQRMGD
Target sequence in this assay (Q9UBN7 whole entry, looked up): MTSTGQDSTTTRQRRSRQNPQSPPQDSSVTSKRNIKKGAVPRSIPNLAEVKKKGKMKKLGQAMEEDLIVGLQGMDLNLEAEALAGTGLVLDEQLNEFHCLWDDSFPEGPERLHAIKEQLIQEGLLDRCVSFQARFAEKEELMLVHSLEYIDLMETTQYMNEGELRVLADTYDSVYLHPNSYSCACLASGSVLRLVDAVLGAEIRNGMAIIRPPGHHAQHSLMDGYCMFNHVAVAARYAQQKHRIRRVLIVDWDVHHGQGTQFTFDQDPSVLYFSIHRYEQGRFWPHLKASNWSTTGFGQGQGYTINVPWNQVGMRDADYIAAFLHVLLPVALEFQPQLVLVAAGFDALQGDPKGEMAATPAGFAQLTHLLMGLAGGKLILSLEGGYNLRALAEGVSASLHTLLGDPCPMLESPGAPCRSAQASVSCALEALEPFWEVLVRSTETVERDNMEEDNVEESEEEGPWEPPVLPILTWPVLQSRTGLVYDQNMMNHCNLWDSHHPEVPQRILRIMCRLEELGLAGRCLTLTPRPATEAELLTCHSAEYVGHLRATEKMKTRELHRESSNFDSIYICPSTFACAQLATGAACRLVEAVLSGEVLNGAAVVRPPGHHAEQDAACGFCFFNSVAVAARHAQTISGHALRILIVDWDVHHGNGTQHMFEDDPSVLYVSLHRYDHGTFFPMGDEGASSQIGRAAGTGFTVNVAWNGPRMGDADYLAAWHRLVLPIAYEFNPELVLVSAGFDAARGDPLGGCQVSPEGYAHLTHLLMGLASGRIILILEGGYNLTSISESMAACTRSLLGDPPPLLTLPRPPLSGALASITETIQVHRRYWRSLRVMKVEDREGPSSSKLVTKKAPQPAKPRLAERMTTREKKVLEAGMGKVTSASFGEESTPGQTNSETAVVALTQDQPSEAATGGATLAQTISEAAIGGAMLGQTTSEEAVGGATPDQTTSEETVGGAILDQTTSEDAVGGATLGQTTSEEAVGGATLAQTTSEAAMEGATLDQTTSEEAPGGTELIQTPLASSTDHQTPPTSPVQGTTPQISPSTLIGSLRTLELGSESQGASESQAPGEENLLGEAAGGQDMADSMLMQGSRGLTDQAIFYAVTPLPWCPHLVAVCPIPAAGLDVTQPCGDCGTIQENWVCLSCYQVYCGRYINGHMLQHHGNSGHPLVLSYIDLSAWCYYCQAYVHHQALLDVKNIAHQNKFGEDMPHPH

[2] = molecular target: T1, von Hippel-Lindau disease tumor suppressor/Protein deacetylase HDAC6; experiment: Protac activity at VHL/HDAC6 in human MM1S cells assessed as HDAC6 degradation at 100 nM measured after 6 hrs by Western blot analysis
Method in brief: (§1)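 MM1S cells were treated with degraders at 100 nM for 6 h. Lysates were analysed by Western blot for HDAC6 and acetylated tubulin.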
Target sequence in this assay (P40337 whole entry, looked up): as the sequence (P40337 whole entry, looked up) above
Target sequence in this assay (Q9UBN7 whole entry, looked up): as the sequence (Q9UBN7 whole entry, looked up) above

[3] = molecular target: T2, Protein cereblon/Protein deacetylase HDAC6 (Homo sapiens, UniProt Q9UBN7+Q96SW2); experiment: Protac activity at CRBN/HDAC6 in human MM1S cells measured after 6 hrs by ELISA relative to control
Method in brief: (§2)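 MM1S multiple myeloma cells exposed to degraders for 6 h. HDAC6 protein level was read by in-cell ELISA; dose-response ran from 1 nM to 3 μM. DC50 and Dmax were derived from the dose-response curve.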
Target sequence in this assay (Q96SW2 whole entry, looked up): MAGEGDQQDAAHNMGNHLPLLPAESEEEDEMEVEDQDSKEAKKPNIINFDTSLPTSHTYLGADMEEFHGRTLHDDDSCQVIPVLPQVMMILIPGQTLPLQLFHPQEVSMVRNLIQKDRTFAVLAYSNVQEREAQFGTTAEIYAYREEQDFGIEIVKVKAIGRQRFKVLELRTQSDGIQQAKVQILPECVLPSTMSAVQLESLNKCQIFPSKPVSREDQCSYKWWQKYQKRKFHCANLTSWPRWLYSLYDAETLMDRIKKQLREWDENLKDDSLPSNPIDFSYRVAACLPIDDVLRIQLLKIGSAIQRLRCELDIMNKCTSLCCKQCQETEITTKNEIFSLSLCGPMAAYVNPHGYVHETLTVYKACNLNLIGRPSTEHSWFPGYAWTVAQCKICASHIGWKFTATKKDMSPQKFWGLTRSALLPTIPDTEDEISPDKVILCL
Target sequence in this assay (Q9UBN7 whole entry, looked up): as the sequence (Q9UBN7 whole entry, looked up) above

[4] = molecular target: T2, Protein cereblon/Protein deacetylase HDAC6; experiment: Protac activity at CRBN/HDAC6 in human MM1S cells assessed as increase in tubulin acetylation at 300 nM to 1 microM after 6 hrs by Western blot analysis
Target sequence in this assay (Q96SW2 whole entry, looked up): as the sequence (Q96SW2 whole entry, looked up) above
Target sequence in this assay (Q9UBN7 whole entry, looked up): as the sequence (Q9UBN7 whole entry, looked up) above

[5] = molecular target: T2, Protein cereblon/Protein deacetylase HDAC6; experiment: Protac activity at CRBN/HDAC6 in human MM1S cells assessed as reduction in protein level at 100 nM after 4 hrs by Western blot analysis
Target sequence in this assay (Q96SW2 whole entry, looked up): as the sequence (Q96SW2 whole entry, looked up) above
Target sequence in this assay (Q9UBN7 whole entry, looked up): as the sequence (Q9UBN7 whole entry, looked up) above

[6] = molecular target: Protein cereblon/Protein deacetylase HDAC6 (Mus musculus) (UniProt Q9Z2V5+Q8C7D2); experiment: Protac activity at CRBN/HDAC6 in mouse 4935 cells assessed as HDAC6 degradation after 6 hrs by relative to control
Method in brief: (§3)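 Mouse 4935 cells were treated with degrader for 6 h, and HDAC6 level was measured by in-cell ELISA.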

[7] = molecular target: T2, Protein cereblon/Protein deacetylase HDAC6; experiment: Protac activity at CRBN/HDAC6 in human MM1S cells assessed as reduction in protein level at 100 nM after 30 mins by Western blot analysis
Target sequence in this assay (Q96SW2 whole entry, looked up): as the sequence (Q96SW2 whole entry, looked up) above
Target sequence in this assay (Q9UBN7 whole entry, looked up): as the sequence (Q9UBN7 whole entry, looked up) above

[8] = molecular target: T3, Protein cereblon/Protein deacetylase HDAC6 (Mus musculus, UniProt Q9Z2V5+Q8C7D2); experiment: Protac activity at CRBN/HDAC6 in mouse 4935 cells assessed as HDAC6 degradation after 6 hrs by Western blot analysis
T3 sequence (Q9Z2V5 whole entry): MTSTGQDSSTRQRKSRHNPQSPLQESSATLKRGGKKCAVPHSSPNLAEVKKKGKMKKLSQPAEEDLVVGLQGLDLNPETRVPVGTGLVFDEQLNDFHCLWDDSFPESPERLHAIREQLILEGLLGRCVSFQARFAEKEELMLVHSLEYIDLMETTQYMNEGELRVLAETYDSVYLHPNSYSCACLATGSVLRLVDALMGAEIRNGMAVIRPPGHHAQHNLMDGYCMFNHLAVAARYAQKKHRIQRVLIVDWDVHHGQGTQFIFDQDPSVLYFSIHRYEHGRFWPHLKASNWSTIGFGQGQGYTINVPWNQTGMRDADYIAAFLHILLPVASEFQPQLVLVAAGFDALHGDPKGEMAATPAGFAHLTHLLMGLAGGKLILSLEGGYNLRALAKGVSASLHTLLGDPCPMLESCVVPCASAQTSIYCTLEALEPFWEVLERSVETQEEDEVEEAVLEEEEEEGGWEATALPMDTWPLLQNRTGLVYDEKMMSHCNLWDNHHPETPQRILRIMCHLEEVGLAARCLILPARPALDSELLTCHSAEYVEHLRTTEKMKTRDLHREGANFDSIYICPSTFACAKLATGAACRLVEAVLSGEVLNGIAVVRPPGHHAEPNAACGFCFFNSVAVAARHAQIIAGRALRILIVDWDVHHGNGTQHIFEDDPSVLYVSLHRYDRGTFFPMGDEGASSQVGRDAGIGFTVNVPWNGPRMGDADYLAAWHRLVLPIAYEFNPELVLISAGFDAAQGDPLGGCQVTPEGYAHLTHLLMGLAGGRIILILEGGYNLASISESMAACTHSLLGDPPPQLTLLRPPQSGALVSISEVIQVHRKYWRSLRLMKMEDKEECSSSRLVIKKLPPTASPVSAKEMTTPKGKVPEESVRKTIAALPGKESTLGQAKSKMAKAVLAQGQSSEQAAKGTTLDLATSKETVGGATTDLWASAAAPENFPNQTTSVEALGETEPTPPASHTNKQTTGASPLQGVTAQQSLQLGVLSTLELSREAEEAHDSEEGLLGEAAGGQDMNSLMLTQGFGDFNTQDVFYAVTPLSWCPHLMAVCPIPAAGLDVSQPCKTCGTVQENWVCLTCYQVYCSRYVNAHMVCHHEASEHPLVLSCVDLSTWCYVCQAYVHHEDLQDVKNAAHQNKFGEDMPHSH
T3 sequence (Q8C7D2 whole entry): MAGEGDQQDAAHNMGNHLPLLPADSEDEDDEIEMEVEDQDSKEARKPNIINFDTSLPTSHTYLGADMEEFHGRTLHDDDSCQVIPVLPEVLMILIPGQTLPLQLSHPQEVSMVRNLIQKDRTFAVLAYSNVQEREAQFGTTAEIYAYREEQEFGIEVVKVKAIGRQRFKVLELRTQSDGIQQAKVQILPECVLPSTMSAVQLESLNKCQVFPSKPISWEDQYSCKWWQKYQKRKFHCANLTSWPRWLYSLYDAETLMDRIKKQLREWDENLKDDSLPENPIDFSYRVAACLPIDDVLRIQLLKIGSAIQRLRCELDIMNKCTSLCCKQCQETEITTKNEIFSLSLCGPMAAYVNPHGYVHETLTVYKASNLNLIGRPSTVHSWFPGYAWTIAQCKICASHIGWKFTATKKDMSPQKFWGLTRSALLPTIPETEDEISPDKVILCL
Method in brief: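 Mouse 4935 cells were treated with degraders for 6 h, then analysed by Western blot for HDAC6 and acetylated tubulin.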

[9] = molecular target: T3, Protein cereblon/Protein deacetylase HDAC6; experiment: Protac activity at CRBN/HDAC6 in mouse 4935 cells assessed as HDAC6 degradation after 6 hrs by ELISA; method in brief: as §3
[10] = molecular target: T2, Protein cereblon/Protein deacetylase HDAC6; experiment: Protac activity at CRBN/HDAC6 in human MM1S cells measured after 6 hrs by ELISA; method in brief: as §2
Target sequence in this assay (Q9UBN7 whole entry): as the sequence (Q9UBN7 whole entry, looked up) above
Target sequence in this assay (Q96SW2 whole entry): as the sequence (Q96SW2 whole entry, looked up) above

[11] = molecular target: T1, von Hippel-Lindau disease tumor suppressor/Protein deacetylase HDAC6; experiment: Protac activity at VHL/HDAC6 in human MM1S cells assessed as increase in tubulin acetylation at 100 nM measured after 6 hrs by Western blot analysis; method in brief: as §1
Target sequence in this assay (P40337 whole entry, looked up): as the sequence (P40337 whole entry, looked up) above
Target sequence in this assay (Q9UBN7 whole entry, looked up): as the sequence (Q9UBN7 whole entry, looked up) above

[12] = molecular target: T1, von Hippel-Lindau disease tumor suppressor/Protein deacetylase HDAC6; experiment: Protac activity at VHL/HDAC6 in human MM1S cells measured after 6 hrs by ELISA relative to control; method in brief: as §2
Target sequence in this assay (P40337 whole entry, looked up): as the sequence (P40337 whole entry, looked up) above
Target sequence in this assay (Q9UBN7 whole entry, looked up): as the sequence (Q9UBN7 whole entry, looked up) above

[13] = molecular target: T1, von Hippel-Lindau disease tumor suppressor/Protein deacetylase HDAC6; experiment: Protac activity at VHL/HDAC6 in human MM1S cells measured after 6 hrs by ELISA; method in brief: as §2
Target sequence in this assay (Q9UBN7 whole entry): as the sequence (Q9UBN7 whole entry, looked up) above
Target sequence in this assay (P40337 whole entry): as the sequence (P40337 whole entry, looked up) above

Compound | Activity [1] | Activity [2] | other results
CCCCN(Cc1ccc(C(=O)NO)cc1)C(=O)Nc1ccc(OCCCCCCCCn2cc(CCCCC(=O)N[C@H](C(=O)N3C[C@H](O)C[C@H]3C(=O)NCc3ccc(-c4scnc4C)cc3)C(C)(C)C)nn2)cc1 | Active | Active | 
CCCCN(Cc1ccc(C(=O)NO)cc1)C(=O)Nc1ccc(OCCn2cc(CCCCC(=O)N[C@H](C(=O)N3C[C@H](O)C[C@H]3C(=O)NCc3ccc(-c4scnc4C)cc3)C(C)(C)C)nn2)cc1 | Active |  | 
CCCCN(Cc1ccc(C(=O)NO)cc1)C(=O)Nc1ccc(OCCCCCn2cc(CNc3cccc4c3C(=O)N(C3CCC(=O)NC3=O)C4=O)nn2)cc1 (stereo unspecified) |  |  | Emax [3]: 86%; Activity [4]: Active; Activity [5]: Active; Emax [6]: 45%; Activity [7]: Active; DC50 [8]: 0.36 µM; DC50 [9]: 0.018 µM; DC50 [10]: 0.0022 µM
CCCCN(Cc1ccc(C(=O)NO)cc1)C(=O)Nc1ccc(OCCCCCCCCCCn2cc(CCCCC(=O)N[C@H](C(=O)N3C[C@H](O)C[C@H]3C(=O)NCc3ccc(-c4scnc4C)cc3)C(C)(C)C)nn2)cc1 | Active | Active | Activity [11]: Active
CCCCN(Cc1ccc(C(=O)NO)cc1)C(=O)Nc1ccc(OCCCCCCCCCn2cc(CCCCC(=O)N[C@H](C(=O)N3C[C@H](O)C[C@H]3C(=O)NCc3ccc(-c4scnc4C)cc3)C(C)(C)C)nn2)cc1 | Active | Active | Activity [11]: Active
CCCCN(Cc1ccc(C(=O)NO)cc1)C(=O)Nc1ccc(OCCCCCCCCCCCCn2cc(CCCCC(=O)N[C@H](C(=O)N3C[C@H](O)C[C@H]3C(=O)NCc3ccc(-c4scnc4C)cc3)C(C)(C)C)nn2)cc1 | Active | Active | Emax [12]: 89%; DC50 [13]: 0.011 µM

Continued, in another order:

Activity [1] | Activity [2] | Compound | other results
Active |  | CCCCN(Cc1ccc(C(=O)NO)cc1)C(=O)Nc1ccc(OCCCn2cc(CCCCC(=O)N[C@H](C(=O)N3C[C@H](O)C[C@H]3C(=O)NCc3ccc(-c4scnc4C)cc3)C(C)(C)C)nn2)cc1 | 
Active |  | CCCCN(Cc1ccc(C(=O)NO)cc1)C(=O)Nc1ccc(OCCCCn2cc(CCCCC(=O)N[C@H](C(=O)N3C[C@H](O)C[C@H]3C(=O)NCc3ccc(-c4scnc4C)cc3)C(C)(C)C)nn2)cc1 | 
Active |  | CCCCN(Cc1ccc(C(=O)NO)cc1)C(=O)Nc1ccc(OCCCCCCCn2cc(CCCCC(=O)N[C@H](C(=O)N3C[C@H](O)C[C@H]3C(=O)NCc3ccc(-c4scnc4C)cc3)C(C)(C)C)nn2)cc1 | 
Active |  | CCCCN(Cc1ccc(C(=O)NO)cc1)C(=O)Nc1ccc(OCCCCCCn2cc(CCCCC(=O)N[C@H](C(=O)N3C[C@H](O)C[C@H]3C(=O)NCc3ccc(-c4scnc4C)cc3)C(C)(C)C)nn2)cc1 | 
Active |  | CCCCN(Cc1ccc(C(=O)NO)cc1)C(=O)Nc1ccc(OCCCCCn2cc(CCCCC(=O)N[C@H](C(=O)N3C[C@H](O)C[C@H]3C(=O)NCc3ccc(-c4scnc4C)cc3)C(C)(C)C)nn2)cc1 | 
